Screening results from PubChem.
Compounds with a hit are over-represented: about 3.5% of the library has one in this group of screens.
MrgX1 allo act: allosterically activates human MrgX1 receptor signaling | Q96LB2 | MrgX1-HEK293, Fluo-4 calcium flux, FDSS; stronger effect = higher value | B-score at 10 µM | hit rate 0.63% among 310,000 | AID 588675;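 active = plate-corrected calcium response at least 3 library SD above typical, normal starting fluorescence, not activating the receptor alone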;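 note: compound read alongside a low EC10 to EC30 dose of BAM8-22 agonist; peak minus trough fluorescence over baseline measured at the second addition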
Target sequence (Q96LB2 whole entry, looked up): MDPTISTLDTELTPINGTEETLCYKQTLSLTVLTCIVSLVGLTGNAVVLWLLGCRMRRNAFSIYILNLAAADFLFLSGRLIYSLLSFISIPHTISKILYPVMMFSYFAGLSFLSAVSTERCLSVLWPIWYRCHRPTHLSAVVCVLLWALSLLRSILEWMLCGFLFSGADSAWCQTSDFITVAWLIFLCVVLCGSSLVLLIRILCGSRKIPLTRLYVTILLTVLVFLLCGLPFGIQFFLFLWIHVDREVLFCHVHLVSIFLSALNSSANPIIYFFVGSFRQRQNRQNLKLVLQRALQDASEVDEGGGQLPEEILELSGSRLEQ
MrgX1 ag: activates human MrgX1 receptor signaling | Q96LB2 | MrgX1-HEK293 cells, Fluo-4 calcium fluorescence, agonist mode; stronger effect = higher value | B-score at 10 µM | hit rate 0.44% among 310,000;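 active = calcium response B-score plate-corrected fluorescence ratio at least 3 library SD, with starting fluorescence B-score inside 5 SD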
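System: HEK293 cells stably expressing human MrgX1 receptor; Dosing: test compound in the initial addition of three; Schedule: overnight plating, then 30 min 37 °C plus 30 min room-temperature dye loading; Detection: kinetic calcium dye fluorescence, Fluo-4 NW; Controls: per-plate positive and negative controls for Z′ factor.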
RGS4 pot: RGS4 potentiation or activation; HEK293 M3R/inducible RGS4, carbachol calcium flux Fluo4; stronger effect = lower value; B-score at 10 µM; hit rate 0.92% among 310,000; AID 463111;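 active = B-score of the integrated calcium signal more than 4 SD below the library mean, with starting fluorescence not abnormally high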;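 note: negative B-score means reduced calcium response which marks RGS4 activation or potentiation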
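Material: Inducible-RGS4 HEK293 cells carrying M3 receptor; also added: carbachol at ECmax as muscarinic agonist stimulus; incubation: compound preincubation 20 min at room temperature before agonist; signal: Fluo4-AM (2 µM) calcium-flux fluorescence, kinetic read; measure: integrated calcium ratio converted to B score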
MrgX1 antagonist: antagonists of human MrgX1 receptor | Q96LB2 | MRGX1-HEK293 calcium flux, Fluo-4, BAM8-22 antagonism; stronger effect = lower value | B-score at 10 µM | hit rate 1.3% among 310,000 | AID 588676;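 active = calcium-response B-score plate-corrected more than 3 library SD below zero, starting fluorescence within 5 deviations, no agonist response on first addition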;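 note: peak minus trough fluorescence over baseline after final BAM8-22 challenge near maximal dose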
RGS4 block: inhibitors of human RGS4. B-score at 10 µM. P49798. HEK293 M3R/RGS4 inducible, Fluo-4 calcium flux; stronger effect = higher value; triggered by carbachol at its EC20. AID 463165. hit rate 0.45% among 310,000;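 active = B-score, a plate-corrected calcium signal, over three deviations above library mean, with baseline fluorescence within five deviations of library mean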;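 note: RGS4 expression induced by doxycycline in cells with stable M3 receptor; B-score is computed from the integrated fluorescence ratio over baseline after carbachol; higher B-score means a larger calcium signal and so more RGS4 inhibition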
Target sequence (P49798 whole entry, looked up): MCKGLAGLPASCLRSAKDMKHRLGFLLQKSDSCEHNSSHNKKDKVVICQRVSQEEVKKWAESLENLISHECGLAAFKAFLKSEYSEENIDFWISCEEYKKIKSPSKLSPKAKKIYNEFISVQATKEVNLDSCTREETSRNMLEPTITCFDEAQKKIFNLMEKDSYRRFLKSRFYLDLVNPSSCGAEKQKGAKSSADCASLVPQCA
MrgX1 ag confirm: reconfirmed activator of human MrgX1 receptor signaling | shares compounds with MrgX1 ag | MrgX1-HEK293, Fluo-4 calcium fluorescence, FDSS | activation, % at 10 µM | hit rate 78% among 600;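 active = calcium signal rise, corrected for plate position, at least 3 library SD high, with starting brightness within 5 such deviations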
MrgX1 PAM conf: reconfirmed allosteric activator of human MrgX1 receptor; shares compounds with MrgX1 allo act; activation (ratio percentage), % at 10 µM; MrgX1-HEK293, Fluo-4 calcium fluorescence, FDSS; hit rate 13% among 1,200;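 active = ratio at least 3 SD above the weak peptide control, stable starting fluorescence, no direct agonism earlier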;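 note: compound followed by low BAM8-22 agonist challenge near EC20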
HEK293 Ca flux: MrgX1 antagonist counter-screen hit in parental HEK293 cells. fluorescence ratio F(max-min)/F0 at 10 µM. Fluo-4 calcium fluorescence, FDSS. hit rate 2% among 4,000. AID 624111. shares compounds with MrgX1 antagonist;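 active = duplicate-averaged calcium fluorescence ratio at least three times the standard deviation of buffer wells, a nonspecific response in parental cells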
HEK293 Ca counter: MrgX1 allosteric activator counter-screen hit in parental HEK293 cells; shares compounds with MrgX1 antagonist; parental HEK293 calcium flux, Fluo-4 fluorescence ratio; stronger effect = higher value; fluorescence ratio F(max-min)/F0 at 10 µM; hit rate 0.4% among 4,000; AID 624114;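 active = calcium fluorescence ratio, averaged over duplicates, at least 3 SD of the buffer-well ratio, meaning a nonspecific response in receptor-free cells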;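 note: untransfected parental HEK293 lacking MrgX1 used as counterscreen for MrgX1 allosteric activators; fluorescence change taken during the second addition on a kinetic imager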
HEK293 Ca cntr2: activity in parental HEK293 cells lacking MrgX1 receptor; hit rate 8.7% among 4,000; shares compounds with MrgX1 antagonist; Fluo-4 calcium fluorescence (FDSS); stronger effect = higher value; fluorescence ratio F(max-min)/F0 at 10 µM;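 active = calcium fluorescence ratio at least three times the spread of buffer wells, meaning a non-specific response in parental cells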
A number is an active result.

CNCCc1ccc(O)c(O)c1 was read as MrgX1 allo act inactive, MrgX1 ag 43, RGS4 pot inactive, MrgX1 antagonist inactive, RGS4 block inactive, MrgX1 ag confirm 116%, HEK293 Ca flux inactive, HEK293 Ca counter inactive and HEK293 Ca cntr2 inactive.
`CC1OC(C[N+](C)(C)C)CC1O` (stereo not drawn) gave MrgX1 allo act inactive, MrgX1 ag 80, MrgX1 antagonist inactive, MrgX1 ag confirm 502%, HEK293 Ca flux inactive, HEK293 Ca counter inactive and HEK293 Ca cntr2 104.
Screening Cc1cc(C)n(-c2ccc(NN=C(C#N)C#N)cc2)n1 returned MrgX1 allo act inactive, MrgX1 ag 88, RGS4 pot inactive, MrgX1 antagonist inactive, RGS4 block inactive, MrgX1 ag confirm 215%, HEK293 Ca flux inactive, HEK293 Ca counter inactive and HEK293 Ca cntr2 56.
`C#C[C@@]1(O)CCC2C3CCC4=C/C(=N/OCC(=O)NC(C(=O)NC(CC(C)C)C(=O)O)C(C)C)CC[C@]4(C)C3CC[C@@]21C` (stereo partly drawn) gave MrgX1 allo act inactive, MrgX1 ag inactive, RGS4 pot inactive, MrgX1 antagonist inactive and RGS4 block inactive.
Screening COc1ccc(C(=O)c2nc3ccccc3n2C(C)C)cc1 returned MrgX1 allo act 6.5, MrgX1 ag inactive, RGS4 pot inactive, MrgX1 antagonist inactive, RGS4 block inactive, MrgX1 PAM conf inactive, HEK293 Ca flux inactive, HEK293 Ca counter inactive and HEK293 Ca cntr2 inactive.
For CN(C)C1(CNC(=O)c2cc(S(=O)(=O)N3CCOCC3)c(Cl)cc2Cl)CCCCC1 the results were MrgX1 allo act inactive, MrgX1 ag inactive, RGS4 pot inactive, MrgX1 antagonist inactive and RGS4 block inactive.
`C=Cn1ccnc1P(O)(=S)c1nc(C)c(CCOC(C)=O)s1` (stereo not drawn) gave MrgX1 allo act inactive, MrgX1 ag inactive, RGS4 pot inactive, MrgX1 antagonist inactive and RGS4 block inactive.
For COc1ccccc1-n1c(Cc2ccccc2)nc2ccccc2c1=O the results were MrgX1 allo act inactive, MrgX1 ag inactive, RGS4 pot inactive, MrgX1 antagonist inactive and RGS4 block inactive.
C[C@H]1OC[C@@H](C[N+](C)(C)C)O1 was read as MrgX1 allo act inactive, MrgX1 ag 112, RGS4 pot inactive, MrgX1 antagonist inactive, RGS4 block inactive, MrgX1 ag confirm 550%, HEK293 Ca flux inactive, HEK293 Ca counter inactive and HEK293 Ca cntr2 107.
`CN(C)C1(CNC(=O)Nc2ccc(Cl)c(Cl)c2)CCCCC1` gave MrgX1 allo act inactive, MrgX1 ag 30, RGS4 pot inactive, MrgX1 antagonist inactive, RGS4 block inactive, MrgX1 ag confirm inactive, HEK293 Ca flux inactive, HEK293 Ca counter inactive and HEK293 Ca cntr2 inactive.
O=C(c1ccc2c(c1)OCO2)C1CCCN(CC2CCCCC2)C1 (stereo not drawn) was read as MrgX1 allo act inactive, MrgX1 ag inactive, RGS4 pot inactive, MrgX1 antagonist inactive and RGS4 block inactive.
For COc1ccc(C(=O)c2nc3ccccc3n2C(C)C)cc1OC the results were MrgX1 allo act inactive, MrgX1 ag inactive, RGS4 pot inactive, MrgX1 antagonist inactive and RGS4 block inactive.
For N[C@@H](Cn1oc(=O)[nH]c1=O)C(=O)O the results were MrgX1 allo act inactive, MrgX1 ag inactive, RGS4 pot inactive, MrgX1 antagonist inactive and RGS4 block inactive.
